The record followed here is BindingDB's records for doi:10.1021/jm200203f (Washington University, 2011).

One experiment addresses D(2) dopamine receptor (Homo sapiens, UniProt P14416). The experiment is described as follows: Displacement of [125I]IABN from human dopamine D2 long receptor expressed in HEK293 cells after 60 mins by gamma counting.
In the next experiment the target is D(3) dopamine receptor (Homo sapiens, UniProt P35462). The experiment is described as follows: Displacement of [125I]IABN from human dopamine D3 receptor expressed in HEK293 cells after 60 mins by gamma counting. Background: Displacement assays read how much labelled ligand stays bound in the presence of the test substance.
Sequence of D(3) dopamine receptor (P35462 as listed by the source): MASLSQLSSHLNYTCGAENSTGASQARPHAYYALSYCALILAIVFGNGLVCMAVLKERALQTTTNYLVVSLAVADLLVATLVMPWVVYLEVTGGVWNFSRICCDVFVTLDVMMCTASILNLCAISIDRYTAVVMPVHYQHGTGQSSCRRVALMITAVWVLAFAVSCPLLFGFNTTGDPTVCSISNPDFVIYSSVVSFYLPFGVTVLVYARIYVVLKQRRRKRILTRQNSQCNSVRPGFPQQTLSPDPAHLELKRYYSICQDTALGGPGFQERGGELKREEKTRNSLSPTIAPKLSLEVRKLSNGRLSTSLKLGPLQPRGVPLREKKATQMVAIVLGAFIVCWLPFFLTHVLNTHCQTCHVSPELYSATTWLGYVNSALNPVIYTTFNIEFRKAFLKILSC
Experiment [1] deals with T1, 5-hydroxytryptamine receptor 1A (Homo sapiens, UniProt P08908).
T1 sequence (P08908 whole entry): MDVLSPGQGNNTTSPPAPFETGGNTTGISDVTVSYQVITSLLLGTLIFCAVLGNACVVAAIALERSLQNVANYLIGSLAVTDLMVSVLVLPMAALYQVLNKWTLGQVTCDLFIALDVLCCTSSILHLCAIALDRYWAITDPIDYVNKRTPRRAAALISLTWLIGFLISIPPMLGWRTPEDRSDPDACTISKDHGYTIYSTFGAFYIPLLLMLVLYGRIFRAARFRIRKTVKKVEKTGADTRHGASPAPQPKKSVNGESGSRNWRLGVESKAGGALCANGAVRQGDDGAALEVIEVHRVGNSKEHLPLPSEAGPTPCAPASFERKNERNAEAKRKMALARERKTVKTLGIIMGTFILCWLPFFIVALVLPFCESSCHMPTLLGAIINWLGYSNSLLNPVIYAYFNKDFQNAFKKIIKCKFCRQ
Briefly: Displacement of [3H]8-OH-DPAT from human 5HT1A receptor after 60 mins by liquid scintillation counting. The essentials: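 Inhibitor spanned 0.1 nM–10 µM or 0.01 nM–1 µM; 10 µM WAY-100635 defined nonspecific binding. Cold wash, filtration, scintillation counting; IC50 by nonlinear regression.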

The target in experiment [2] is Sigma non-opioid intracellular receptor 1 (Cavia porcellus, UniProt Q60492). The experiment is described as follows: Displacement of (+)-[3H]pentazocine from sigma 1 receptor in guinea pig brain membrane homogenates after 90 mins by liquid scintillation counting.
Sequence of Sigma non-opioid intracellular receptor 1 (Q60492 whole entry): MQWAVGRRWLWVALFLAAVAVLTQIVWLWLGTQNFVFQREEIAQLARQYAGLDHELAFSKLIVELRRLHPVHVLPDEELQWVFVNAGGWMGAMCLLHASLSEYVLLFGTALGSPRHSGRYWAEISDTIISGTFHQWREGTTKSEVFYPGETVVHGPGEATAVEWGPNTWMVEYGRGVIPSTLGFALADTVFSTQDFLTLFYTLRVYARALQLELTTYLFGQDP
Experiment [3] concerns the target T2, Vesicular acetylcholine transporter (Homo sapiens, UniProt Q16572).
T2 sequence (Q16572 whole entry): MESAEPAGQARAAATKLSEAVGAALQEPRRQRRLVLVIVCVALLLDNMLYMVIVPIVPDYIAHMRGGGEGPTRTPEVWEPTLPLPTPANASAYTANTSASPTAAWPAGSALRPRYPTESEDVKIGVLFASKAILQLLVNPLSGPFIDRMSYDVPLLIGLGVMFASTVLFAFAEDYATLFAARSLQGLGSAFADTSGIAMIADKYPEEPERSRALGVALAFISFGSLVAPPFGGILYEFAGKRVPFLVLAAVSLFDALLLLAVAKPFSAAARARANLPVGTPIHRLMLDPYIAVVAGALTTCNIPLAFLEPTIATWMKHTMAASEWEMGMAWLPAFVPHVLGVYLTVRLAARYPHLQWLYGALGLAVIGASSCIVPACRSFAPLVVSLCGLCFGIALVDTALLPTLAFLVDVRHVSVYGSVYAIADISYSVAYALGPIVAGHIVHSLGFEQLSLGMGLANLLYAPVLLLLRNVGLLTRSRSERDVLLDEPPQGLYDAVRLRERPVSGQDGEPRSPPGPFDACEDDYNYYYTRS
Briefly: Displacement of (-)-[3H]vesamicol from human VAChT expressed in rat PC12 A123.7 cells after 20 hrs.

Molecules are shown by their SMILES.

Sequence of D(2) dopamine receptor (P14416 whole entry): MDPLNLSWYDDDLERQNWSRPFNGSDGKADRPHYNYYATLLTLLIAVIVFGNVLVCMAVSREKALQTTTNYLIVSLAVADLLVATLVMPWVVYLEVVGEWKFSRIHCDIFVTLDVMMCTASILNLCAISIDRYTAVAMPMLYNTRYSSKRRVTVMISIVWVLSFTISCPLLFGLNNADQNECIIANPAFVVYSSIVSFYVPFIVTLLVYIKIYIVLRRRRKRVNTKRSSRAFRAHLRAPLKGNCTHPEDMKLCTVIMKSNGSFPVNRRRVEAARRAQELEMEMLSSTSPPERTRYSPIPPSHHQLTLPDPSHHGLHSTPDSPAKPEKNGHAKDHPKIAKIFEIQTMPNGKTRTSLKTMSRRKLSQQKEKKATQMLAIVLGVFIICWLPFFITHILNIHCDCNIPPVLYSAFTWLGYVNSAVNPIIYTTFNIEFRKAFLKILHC

Usually Ki stands for the equilibrium dissociation constant of an inhibitor or competing ligand from its target. Low values mean a stronger hold on the target, high ones a looser hold on the target. As to `O=C(c1ccc(F)cc1)C1CCN([C@H]2CCN(Cc3ccc(F)cc3)C[C@@H]2O)CC1`, the inhibition constant Ki at D(2) dopamine receptor was 1350 nM; at D(3) dopamine receptor, above 20000 nM; in experiment [1], 2540 nM; in experiment [2], 0.48 nM.

With `COc1ccc(C(=O)C2CCN([C@H]3CCN(Cc4ccc(F)cc4)C[C@@H]3O)CC2)cc1`, the figures for the inhibition constant (Ki) at D(2) dopamine receptor and on D(3) dopamine receptor were 1490 nM and above 15000 nM, respectively.

For the molecule `O=C(c1ccc(F)cc1)C1CCN([C@H]2CCN(C(=O)c3ccc(F)cc3)C[C@@H]2O)CC1`, the inhibition constant Ki worked out at 3140 nM in experiment [2] and 3600 nM in experiment [3].

With `O=C(c1ccc(F)cc1)C1CCN([C@H]2CN(Cc3cccnc3)CC[C@@H]2O)CC1`, the Ki in experiment [2] came to 1160 nM; in experiment [3] it was 237 nM.

Take `COc1ccc(C(=O)C2CCN([C@H]3CN(Cc4ccccc4)CC[C@@H]3O)CC2)cc1`: the inhibition constant (Ki) in experiment [2] amounted to 208 nM; in experiment [3], 36 nM.

Regarding `COc1ccc(C(=O)C2CCN([C@H]3CN(Cc4cccnc4)CC[C@@H]3O)CC2)cc1`, the inhibition constant (Ki) came to 2220 nM in experiment [2] and 107 nM in experiment [3].
